This is an account of results in ChEMBL document CHEMBL1132556, “Combined effect of platination and intercalation upon DNA binding of novel cytotoxic Pt-bis(naphthalimide) complexes” (J Med Chem, 1999).

Assay [1] concerns A2780. Nature of the assay: Compound was tested for inhibitory activity against A2780 human ovarian carcinoma cell line; activity expressed in Mean IC50 values. The format is functional, cell-based. In a few lines: (§1)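 Cell survival in drug-treated cultures read by MTT assay. Compound stock solutions (0.5–1.2 mg/mL) were freshly prepared before use. Cells: ovarian carcinoma lines A2780, A2780cisR, CH1 and CH1cisR; normal murine keratinocytes Pam 212; Pam 212-ras, which are murine keratinocytes transformed with the v-H-ras oncogene and resistant to cis-DDP.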

The test system of assay [2] is A2780. Nature of the assay: Compound was tested for inhibitory activity against A2780cisR human ovarian carcinoma cell line; activity expressed in Mean IC50 values. The format is functional, cell-based. Put shortly:
as §1

The subject of assay [3] is CH1. Nature of the assay: Compound was tested for inhibitory activity against CH1cisR human ovarian carcinoma cell line; activity expressed in Mean IC50 values. The format is functional, cell-based. Put shortly: as §1
The subject of assay [4] is CH1. Nature of the assay: Compound was tested for inhibitory activity against CH1 human ovarian carcinoma cell line; activity expressed in Mean IC50 values. The format is functional, cell-based. Put shortly: as §1
A short description of assay [5]: (§2) Compound was tested for inhibitory activity against transformed Pam 212-ras murine keratinocytes; activity expressed in Mean IC50 values. It is filed as functional, Mus musculus. In a few lines: as §1
Assay [6] is described as follows: Compound was tested for inhibitory activity against normal Pam 212 murine keratinocytes; activity expressed in Mean IC50 values. The format is functional, Mus musculus. Put shortly: as §1
For assay [7], the species on record is Mus musculus. Described as §2. The format is functional, organism-based. Put shortly: as §1

Take `O=C1c2cccc3cccc(c23)C(=O)N1CCNCCNCCN1C(=O)c2cccc3cccc(c23)C1=O`: the half-maximal inhibitory concentration (IC50) was more than 10 µM in assay [1] (Homo sapiens, A2780); more than 100 µM in assay [2] (Homo sapiens, A2780); more than 100 µM in assay [3] (Homo sapiens, CH1cisR); more than 10 µM in assay [4] (Homo sapiens, CH1); 160 µM in assay [5]; 140 µM in assay [6].

For the compound CISPLATIN, the IC50 in assay [7] was found to be 165 µM; in assay [3] (ch1cisr), 0.65 µM.

As for “Platinum cyclobutane-1,1-dicarboxylic acid-bis-(naphthalimide) complex”, the concentration for half-maximal inhibition (IC50) stood at 0.28 µM in assay [1] (a2780); 1 µM in assay [2] (a2780); 0.6 µM in assay [3] (ch1cisr); 0.35 µM in assay [4] (ch1); 89 µM in assay [5]; 158 µM in assay [6].
